The nature of experiment [1]: inhibitors of TNFa-induced NFkB p65 translocation, primary screen, imaging, HUVEC, MLSMR starter and 10KST1 sets (AID 438).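 Also: compound added about 3h40 before a 20 min TNFalpha stimulation.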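 As to inhibition: signal is the nuclear over cytoplasmic p65 intensity ratio per well.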 The settings on record: HUVEC TNFa-induced p65 nuclear translocation; cell count: measured here: nuclei count (cytotoxicity indicator), at 2.08 µM; inhibition: at 2 µM, stronger effect = higher value, 0% TNFa-plus-vehicle, 100% no-TNFa wells.
A short description of experiment [2]: inhibitors of mutant huntingtin aggregation, primary screen, imaging, exon1htt(103Q)mCFP cells, high-content imaging (AID 483;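 active = visual image review flags a hit and inhibition of aggregation exceeds 20%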;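 also: compound exposure lasted 3 days before fixation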;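 as to nuclei count: percent of the per-plate median nuclei count of sample wells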). Conditions: exon1htt(103Q)mCFP cell line, aggregate imaging, at 2 µM; inhibition of aggregation: stronger effect = higher value; nuclei count: measured here: cell count, toxicity.
The nature of experiment [3]: inhibitors of E-selectin induction by TNFa, primary screen, imaging, HUVEC, immunofluorescence, MLSMR starter and 10KST1 sets (AID 487;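 active = visually confirmed hit in the image check and inhibition above 20%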;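 as to inhibition: signal is fraction of cell area covered by stained E-selectin grains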;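 as to nuclei count: 100% = median nuclei count of all wells on the same plate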). Conditions: HUVEC TNFalpha-induced E-selectin immunofluorescence imaging, at 2 µM; inhibition: stronger effect = higher value; nuclei count: measured here: cell number, toxicity.
The target of experiment [4] is Voltage-gated potassium channel subunit beta-2 (Rattus norvegicus) (UniProt P62483). The experiment can be described thus: KvBeta enzyme negative modulators, primary screen, biochemical, NADPH fluorescence (AID 622;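 active = fluorescence slope higher than the sample average by over 3 SD, cut at about -0.22 in these data, passing the limit was not always enough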;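 also: slope of raw intensity against log time taken from 70 to 1610 s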). The settings on record: recombinant KvBeta, 4-cyanobenzaldehyde reduction, at 10 µM, stronger effect = higher value.
Voltage-gated potassium channel subunit beta-2 (Rattus norvegicus), sequence (P62483 whole entry, looked up): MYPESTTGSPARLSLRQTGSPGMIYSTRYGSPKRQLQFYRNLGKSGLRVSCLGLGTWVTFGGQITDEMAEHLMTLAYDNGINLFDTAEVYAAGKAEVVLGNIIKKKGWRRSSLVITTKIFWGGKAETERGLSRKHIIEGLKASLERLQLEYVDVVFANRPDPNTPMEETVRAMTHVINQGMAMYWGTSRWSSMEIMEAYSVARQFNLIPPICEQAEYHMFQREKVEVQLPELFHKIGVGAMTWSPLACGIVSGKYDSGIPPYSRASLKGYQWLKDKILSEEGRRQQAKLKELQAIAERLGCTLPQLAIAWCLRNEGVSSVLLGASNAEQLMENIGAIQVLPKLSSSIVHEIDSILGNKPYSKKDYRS
The target is the same in experiment [5]. Briefly: KvBeta positive modulators, primary screen, biochemical, NADPH fluorescence (AID 623;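 active = NADPH fluorescence slope more negative than the mean of all samples by about 3 SD, 99.7% confidence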;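 also: fluorescence intensity change per second fitted from 20 to 320 s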). The settings on record: Recombinant KvBeta, NADPH fluorescence decrease slope, 10 min; at 10 µM; stronger effect = lower value.
Experiment [6] has as its target Muscarinic acetylcholine receptor M4 (Homo sapiens) (UniProt P08173). The experiment can be described thus: compounds altering M4/GIRK thallium flux, either direction, primary screen, M4 allosteric agonist project, cell-based, HEK293 M4/GIRK, BTC-AM (AID 625;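 active = fluorescence slope after compound addition differing from the mean of all tested samples at 99.7% confidence, mostly higher but some lower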;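 also: thallium influx through GIRK channels coupled to M4 in HEK293 cells with BTC-AM dye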). The settings on record: at 10 µM, actives lie on both sides. The method, boiled down:
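assay system = HEK293 cells with M4 receptor and GIRK channels | medium = pH 7.3 thallium assay buffer | doses = 10 µM final, single point | timing = cells overnight at 37 °C, BTC-AM loading 1 h, reads 2 min total | signal = BTC-AM fluorescence, 1 Hz kinetic reads | read-out = post-addition slope, 15–24 s, of baseline-normalized fluorescence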

The nature of experiment [7]: inhibitors of Sendai virus-induced IRF3 signaling, primary screen, TLR/RLR signaling modifier project, cell-based, Sendai virus stimulus, luciferase, 10K MLSCN set (AID 602276;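 active = inhibition at or above 50% at 10 µM; inactive = inhibition below 50%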;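 also: firefly luciferase from ISG56 promoter only with Renilla not read in this screen; 0% = Sendai virus plus DMSO and 100% = medium plus DMSO without virus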). Conditions: HEK293 RL24 IRF3 luciferase reporter, at 10 µM, stronger effect = higher value.
Experiment [8] is described as follows: inhibitors of poly I:C-induced TLR3 signaling, primary screen, cell-based, poly I:C stimulus, luciferase, 10K MLSCN set (AID 602277;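 active = inhibition of the reporter signal at or above 50%; inactive = inhibition below 50%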). The settings on record: HEK293-TLR3 RL24 IRF3 luciferase reporter, at 10 µM, stronger effect = higher value. For orientation: Reporter assays use an easily measured gene product as a stand-in for the process of interest.

Here are results for 14 compounds from PubChem BioAssay.

In general, inhibition refers to the change of the read-out against control, counted positive when it falls.

Active and inactive are the calls of the source.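 The calls were made as follows, unless noted: active = inhibition above 20% together with a positive visual image hit; inconclusive = visual image hit but inhibition not above 20%; inactive = no visual image hit.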

Muscarinic acetylcholine receptor M4 (Homo sapiens), sequence (P08173 whole entry, looked up): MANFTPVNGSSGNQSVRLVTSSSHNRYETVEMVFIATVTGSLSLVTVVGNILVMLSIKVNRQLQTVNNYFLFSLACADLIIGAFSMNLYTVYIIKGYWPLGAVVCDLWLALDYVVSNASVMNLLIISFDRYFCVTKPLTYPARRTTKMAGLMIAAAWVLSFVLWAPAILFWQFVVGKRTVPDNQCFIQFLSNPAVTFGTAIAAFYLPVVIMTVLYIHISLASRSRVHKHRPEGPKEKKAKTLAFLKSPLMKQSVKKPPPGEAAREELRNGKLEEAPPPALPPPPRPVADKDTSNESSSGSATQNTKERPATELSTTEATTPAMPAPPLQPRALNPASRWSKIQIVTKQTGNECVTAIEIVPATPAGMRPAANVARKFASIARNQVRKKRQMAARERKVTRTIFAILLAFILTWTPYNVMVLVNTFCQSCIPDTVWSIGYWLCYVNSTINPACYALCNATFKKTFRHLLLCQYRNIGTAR

Regarding `CC(C)CNC(=O)C1C2C=CC(C2)C1C(=O)O` (centres undefined), in experiment [1], the cell count turned out to be 456. For the same compound, the inhibition is -2.9% (inactive) in experiment [1], -33.7% (inactive) in experiment [3], 13.4% (inactive) in experiment [7] and 20.4% (inactive) in experiment [8]. The inhibition of aggregation in experiment [2] was -8.2% (inactive). Also, the nuclei count in experiment [2] was 98.4%; in experiment [3] it was 128%. For the same compound, the fluorescence slope in experiment [4] was -0.535 (inactive); in experiment [6], 0.00535 (inactive). For the same compound, the NADPH fluorescence slope in experiment [5] was -4e-05 (inactive).
Turning to `CCOc1ccccc1-c1nc(-c2ccc(NC(=O)Cc3ccccc3OC)cc2)no1`, the cell count in experiment [1] stood at 484. For the same compound, the inhibition in experiment [1] was -5% (inactive); in experiment [3], -54.6% (inactive); in experiment [7], -18.2% (inactive); in experiment [8], -34.8% (inactive). The inhibition of aggregation in experiment [2] was -2.4% (inactive). Further, the nuclei count stood at 87.4% in experiment [2] and 111% in experiment [3]. Moreover, the fluorescence slope in experiment [4] was -0.527 (inactive); in experiment [6] it was 0.0078 (inactive). Further, the NADPH fluorescence slope in experiment [5] was -3.1e-05 (inactive).
For `Nc1nc(CSCc2ccccc2)nc(N2CCOCC2)n1`, in experiment [1], the cell count stood at 685. Further, the inhibition was 0.8% (inactive) in experiment [1], 17.1% (inactive) in experiment [3], -22.6% (inactive) in experiment [7] and -81.5% (inactive) in experiment [8]. The inhibition of aggregation in experiment [2] was -6.3% (inactive). Moreover, the figures for the nuclei count in experiment [2] and in experiment [3] were 95.4% and 104%, respectively. Moreover, the results for the fluorescence slope in experiment [4] and in experiment [6] were -0.262 (inactive) and 0.0049 (inactive), respectively. Moreover, the NADPH fluorescence slope in experiment [5] was -1.3e-05 (inactive).
Consider `COc1ccc(C(=O)OC(COc2ccccc2)Cn2ccnc2)cc1` (centres undefined), for which, in experiment [1], the cell count was found to be 348. Also, the inhibition in experiment [1] was -7.4% (inactive); in experiment [3], 13.4% (inactive); in experiment [7], -15.3% (inactive); in experiment [8], -24.8% (inactive). Besides, the inhibition of aggregation in experiment [2] was -15.3% (inactive). Further, the nuclei count is 98% in experiment [2] and 118% in experiment [3]. In addition, the fluorescence slope in experiment [4] is -0.291 (inactive); in experiment [6] it was 0.00691 (inactive). Further, in experiment [5], the NADPH fluorescence slope was 6.7e-06 (inactive).
Regarding `Nc1nc2sc3c(c2c(=O)s1)CCCC3`, the cell count in experiment [1] came out at 194. The inhibition in experiment [1] was 0.2% (inactive); in experiment [3], 18.8% (inactive); in experiment [7], -10.3% (inactive); in experiment [8], -23.7% (inactive). Besides, the inhibition of aggregation in experiment [2] was -15.1% (inactive). The nuclei count in experiment [2] amounted to 55.3%; in experiment [3], 90.7%. For the same compound, the fluorescence slope was -0.525 (inactive) in experiment [4] and 0.00365 (inactive) in experiment [6]. Also, the NADPH fluorescence slope in experiment [5] was -0.0002 (inactive).
Turning to `COc1ccc(CCNC(=O)COc2ccc(S(=O)(=O)N3CCOCC3)cc2)cc1`, in experiment [1], the cell count was found to be 588. Besides, the inhibition in experiment [1] was -17.6% (inactive); in experiment [3], 11.7% (inactive); in experiment [7], 12.7% (inactive); in experiment [8], 23% (inactive). Moreover, the inhibition of aggregation in experiment [2] is 10.7% (inactive). For the same compound, the nuclei count was 88.7% in experiment [2] and 116% in experiment [3]. Moreover, the fluorescence slope is -0.32 (inactive) in experiment [4] and 0.00641 (inactive) in experiment [6]. Further, the NADPH fluorescence slope in experiment [5] is -4.1e-05 (inactive).
Take `C[C@H](NC(=O)Nc1cccc(C(F)(F)F)c1)C(=O)O`: the cell count in experiment [1] came out at 759. The inhibition in experiment [1] is 0.4% (inactive); in experiment [3], -1.7% (inactive); in experiment [7], 27.2% (inactive); in experiment [8] it was 22.6% (inactive). For the same compound, in experiment [2], the inhibition of aggregation is 14.4% (inactive). Moreover, the nuclei count in experiment [2] stood at 98%; in experiment [3], 92.5%. Moreover, the fluorescence slope is -0.547 (inactive) in experiment [4] and 0.00427 (inactive) in experiment [6]. Further, the NADPH fluorescence slope in experiment [5] was 1.5e-05 (inactive).
`Cn1c(-c2ccc(F)cc2)cnc1NCc1ccccc1`: the cell count in experiment [1] came to 710. The inhibition was -2.3% (inactive) in experiment [1], -25.9% (inactive) in experiment [3], 6.58% (inactive) in experiment [7] and -8.43% (inactive) in experiment [8]. The inhibition of aggregation in experiment [2] is 21% (inactive). Also, the nuclei count turned out to be 74.6% in experiment [2] and 125% in experiment [3]. For the same compound, the fluorescence slope in experiment [4] is -0.471 (inactive); in experiment [6] it was 0.0028 (inactive). The NADPH fluorescence slope in experiment [5] is -3e-06 (inactive).
Regarding `COc1ccccc1CN(Cc1nc2ccccc2c(=O)[nH]1)C(=O)Nc1ccccc1`, the cell count in experiment [1] came out at 733. Moreover, the inhibition in experiment [1] was -6.8% (inactive); in experiment [3], -68.2% (inactive); in experiment [7], 3.14% (inactive); in experiment [8], 12.2% (inactive). Also, in experiment [2], the inhibition of aggregation is 16.9% (inactive). Further, the figures for the nuclei count in experiment [2] and in experiment [3] were 87.7% and 134%, respectively. Also, the fluorescence slope is -0.49 (inactive) in experiment [4] and 0.0059 (inactive) in experiment [6]. Further, the NADPH fluorescence slope in experiment [5] is -4.8e-05 (inactive).
As to `Cc1c(C(=O)NCc2cccnc2)sc2ncn(CC(=O)N3CCCCC3C)c(=O)c12` (centres undefined), the cell count in experiment [1] came out at 477. Further, the inhibition in experiment [1] is -7% (inactive); in experiment [3] it was -51.3% (inactive); in experiment [7], 18.5% (inactive); in experiment [8], 23.8% (inactive). Besides, in experiment [2], the inhibition of aggregation is -3.4% (inactive). Also, the nuclei count in experiment [2] worked out at 89.7%; in experiment [3], 70.3%. For the same compound, the fluorescence slope in experiment [4] is -0.555 (inactive); in experiment [6] it was 0.00535 (inactive). The NADPH fluorescence slope in experiment [5] was -1.4e-05 (inactive).
On to `COc1cc(C(=O)N2CCN(C(=O)CC(C)C)CC2)cc(OC)c1OC`, for which the cell count in experiment [1] worked out at 550. The inhibition in experiment [1] was 3.6% (inactive); in experiment [3], -73.6% (inactive); in experiment [7], -10.1% (inactive); in experiment [8] it was -1.34% (inactive). Further, the inhibition of aggregation in experiment [2] was 5% (inactive). Moreover, the nuclei count came out at 105% in experiment [2] and 117% in experiment [3]. In addition, the fluorescence slope is -0.47 (inactive) in experiment [4] and 0.00561 (inactive) in experiment [6]. Besides, the NADPH fluorescence slope in experiment [5] is 7.6e-05 (inactive).
On to `CC(OC(=O)c1cccc(NS(C)(=O)=O)c1)C(=O)Nc1ccc(N2CCOCC2)cc1` (centres undefined), for which, in experiment [1], the cell count amounted to 415. In addition, the inhibition in experiment [1] is -11.6% (inactive); in experiment [3] it was -52.8% (inactive); in experiment [7] it was 16.6% (inactive); in experiment [8], -7.05% (inactive). The inhibition of aggregation in experiment [2] is -32.5% (inactive). Besides, the nuclei count was found to be 101% in experiment [2] and 148% in experiment [3]. The fluorescence slope in experiment [4] is -0.559 (inactive); in experiment [6], 0.0061 (inactive). Besides, the NADPH fluorescence slope in experiment [5] is -3.1e-05 (inactive).
Regarding `CSc1nnc(-c2nnc(SC)n2-c2ccccc2)n1-c1ccccc1`, in experiment [1], the cell count was determined as 879. Moreover, the inhibition was -9.3% (inactive) in experiment [1], -143% (inactive) in experiment [3], 9.27% (inactive) in experiment [7] and 27.2% (inactive) in experiment [8]. In experiment [2], the inhibition of aggregation was -8% (inactive). Moreover, the nuclei count in experiment [2] stood at 109%; in experiment [3] it was 123%. Further, the fluorescence slope in experiment [4] was -0.532 (inactive); in experiment [6] it was 0.00464 (inactive). Further, the NADPH fluorescence slope in experiment [5] is -2.1e-05 (inactive).
As for `CCn1c(=O)cc(OCC(=O)Nc2cc(C)ccn2)c2ccccc21`, in experiment [1], the cell count stood at 300. The inhibition is -0.6% (inactive) in experiment [1], -11.5% (inactive) in experiment [3], 13.4% (inactive) in experiment [7] and 21.3% (inactive) in experiment [8]. Also, the inhibition of aggregation in experiment [2] was -7.1% (inactive). The nuclei count in experiment [2] is 101%; in experiment [3] it was 126%. Further, the fluorescence slope is -0.537 (inactive) in experiment [4] and 0.00495 (inactive) in experiment [6]. In addition, in experiment [5], the NADPH fluorescence slope was -5.7e-06 (inactive).
